Holding throughout (format): functional
Assay [1] has as its system Rattus norvegicus. The assay can be described thus: Antiimplantation activity was measured as minimum effective dose after oral administration. The conditions noted are these: read-out: MED. The procedure, abridged:
(§1)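 Colony-bred adult female rats (150–170 g) were dosed orally with the compound as a gum acacia suspension on days 1–7 postcoitum, five to seven animals per group. Implants were counted by laparotomy on day 10 of pregnancy. The value is the minimum dose at which implants were totally absent from both uterine horns.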

Assay [2] relates to Rattus norvegicus. The assay can be described thus: Antiimplantation activity as minimum effective dose after subcutaneous administration. The conditions noted are these: sc, read-out: MED. The procedure, abridged:
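Compound was given subcutaneously in 0.5 mL propylene glycol–saline (1:1, v/v) to colony-bred adult female rats (150–170 g) on days 1–7 postcoitum, five to seven animals per group. Laparotomy on day 10 of pregnancy counted implants. The minimum dose giving total absence of implants in both uterine horns was recorded.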

In assay [3] the test system is Rattus norvegicus. As to the kind of experiment: Antiimplantation activity as minimum effective dose after peroral administration. The conditions noted are these: po, read-out: MED. The procedure, abridged: as §1
For assay [4], the system named is Rattus norvegicus. As to the kind of experiment: Antiimplantation activity as minimum effective dose after oral administration. As to conditions: read-out: MED. In short, it runs like this:
as §1

Assay [5] concerns Rattus norvegicus. As to the kind of experiment: Antiimplantation activity as minimum effective dose after oral administration. The conditions noted are these: read-out: MED. In short, it runs like this:
as §1

As for `C#C[C@]1(O)CCC(C2CCc3cc(OC)ccc3C2)C1(C)C` (stereo not given in full), the minimal effective dose turned out to be 1 mg/kg in the assay on Rattus norvegicus [1] and 0.025 mg/kg with Rattus norvegicus [2]. Consider `COc1ccc2c(c1)CCC(C1CCC(O)C1(C)C)C2` (stereo not given), for which the minimal effective dose with Rattus norvegicus [3] was 10.5 mg/kg; in the assay with Rattus norvegicus [2] it was 1.5 mg/kg. Regarding `C#C[C@]1(O)CCC(C2CCc3cc(O)ccc3C2)C1(C)C` (stereo not given in full), the minimal effective dose in the assay with Rattus norvegicus [4] was 0.75 mg/kg; with Rattus norvegicus [2], 0.025 mg/kg.

For the compound `C[C@]12CC[C@@H]3c4ccc(O)cc4CC[C@H]3[C@@H]1CC[C@@H]2O` [ESTRADIOL], the minimal effective dose in the assay on Rattus norvegicus [2] is 0.015 mg/kg. `C#C[C@]1(O)CC[C@H]2[C@@H]3CCc4cc(O)ccc4[C@H]3CC[C@@]21C` [ETHINYL ESTRADIOL]: the minimal effective dose with Rattus norvegicus [5] is 0.15 mg/kg. On to `CC1(C)C(O)CCC1C1CCc2cc(O)ccc2C1` (stereo not given), for which the minimal effective dose is 10 mg/kg with Rattus norvegicus [3] and 0.01 mg/kg in the assay with Rattus norvegicus [2].

These data come from ChEMBL document CHEMBL1124259, “C-nor-9,11-secoestranes as modified estrogens and fertility regulation” (1988).
